Laboratory results as given in ChEMBL document CHEMBL5150043, “Discovery of Anthranilic Acid Derivatives as Difluoromethylornithine Adjunct Agents That Inhibit Far Upstream Element Binding Protein 1 (FUBP1) Function” (J Med Chem, 2022).
Activity calls are given as the source filed them. The rule behind the calls is not given here.

What was measured:
L3.6pl [1] = assay: Inhibition of polyamine transport system in human L3.6pl cells assessed as reduction in [3H] spermidine uptake preincubated for 24 hrs followed by [3H]-spermidine addition and measured after 15 mins by scintillation counter method; type: cell-based; conditions: time 24.25 hrs
In short: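 L3.6pl cells pretreated 24 h with compound, then 3H-Spd added for 15 min; intracellular 3H-Spd measured; mean ± SD (n = 3).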

L3.6pl [2] = assay: Inhibition of polyamine transport system in human L3.6pl cells assessed as reduction in [3H] spermidine uptake preincubated for 72 hrs in presence of DFMO followed by [3H]-spermidine addition and measured after 15 mins by scintillation counter method; type: cell-based; conditions: time 72.25 hrs
In short: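 L3.6pl cells incubated 72 h with DFMO alone or DFMO plus compound, then 3H-Spd added for 15 min; intracellular 3H-Spd measured; mean ± SD (n = 3).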

CHO-K1 [3] = assay: Cytotoxicity against chinese hamster CHO-K1 cells assessed as decrease in cell viability measured after 48 hrs by ATPlite assay; type: toxicity, cell-based, Cricetulus griseus; conditions: cho-k1, 48 h
In short: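 CHO-K1 cells dosed alone in 384-well format in parallel with Assays 1 and 2; MTC taken as highest concentration giving ≥90% relative growth versus untreated control; typical error ±10% (n = 3).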

CHO-K1 [4] = assay: Inhibition of spermidine uptake in chinese hamster CHO-K1 cells assessed as decrease in cell growth by measuring cellular ATP content measured after 48 hrs in presence of DFMO and spermidine by ATPlite assay; conditions: Cricetulus griseus, CHO-K1, 48 h
[5] = Inhibition of spermidine uptake in human L3.6pl cells assessed as inhibition of cell growth by measuring cellular ATP content at MTC measured after 72 hrs in presence of DFMO and spermidine by ATPlite assay; type: functional
In short: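 L3.6pl cells with DFMO and spermidine over 72 h, compound dosed up to its MTC; ECx = percentage effect at the MTC on scale between DFMO-only (50%) and DFMO + Spd (100%) controls; average of ≥2 experiments in triplicate (n ≥ 6).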

L3.6pl [6] = assay: Inhibition of polyamine uptake in human L3.6pl cells assessed as inhibition of Ant44-induced toxicity by measuring cellular ATP content at MTC measured after 72 hrs in presence of Ant44 by ATPlite assay; type: functional
In short: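 L3.6pl cells, Ant44 challenge over 72 h, compound dosed up to its MTC; ECx = percentage effect at the MTC on scale from Ant44-only (50% growth) to untreated (100%); average of ≥2 experiments in triplicate (n ≥ 6).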

[7] = Cytotoxicity against human L3.6pl cells assessed as inhibition of cell growth measured after 72 hrs by ATPlite assay; type: toxicity, cell-based
L3.6pl [8] = assay: Cytotoxicity against human L3.6pl cells assessed as cell viability measured after 72 hrs by ATPlite assay; type: toxicity, cell-based
In short: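 L3.6pl human pancreatic cancer cells in 96-well format were exposed to compound alone for 72 h. Growth was expressed relative to an untreated control. MTC is the highest concentration with relative growth still >90%. […] Data come from two or more experiments, each run in triplicate (n ≥ 6).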

L3.6pl [9] = assay: Inhibition of FUBP1/DNA FUSE region interaction in human […] cells assessed as increase in p21 protein level at 20 to 60 uM incubated for 24 hrs by Western blot analysis; type: cell-based; conditions: dose 20-60 µM
In short: (§1)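 Western blot of L3.6pl cells after 24 h compound treatment with matched DMSO loading; c-Myc, p21 and FUBP1 probed, GAPDH as loading control; at least three independent experiments.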

L3.6pl [10] = assay: Inhibition of FUBP1/DNA FUSE region interaction in human […] cells assessed as reduction in c-myc protein level at 20 to 60 uM incubated for 24 hrs by Western blot analysis; type: cell-based; conditions: dose 20-60 µM; in short: as §1
[11] = Inhibition of spermidine uptake chinese hamster CHO-K1 cells assessed as decrease in cell growth by measuring cellular ATP content measured after 48 hrs in presence of DFMO and spermidine by ATPlite assay; type: functional, cell-based; conditions: Cricetulus griseus, CHO-K1, 48 h
L3.6pl [12] = assay: Decrease in intracellular polyamine level in human L3.6pl cells assessed as putrescine level at 60 uM incubated for 24 hrs by HPLC analysis; type: functional, cell-based
In short: (§2)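 L3.6pl cells incubated 24 h at 37 °C with compound (60 μM) or 0.6% DMSO vehicle; native intracellular polyamines then measured; mean ± SD (n = 3).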

L3.6pl [13] = assay: Decrease in intracellular polyamine level in human L3.6pl cells assessed as spermidine level at 60 uM incubated for 24 hrs by HPLC analysis; type: functional, cell-based; in short: as §2
L3.6pl [14] = assay: Decrease in intracellular polyamine level in human L3.6pl cells assessed as spermine level at 60 uM incubated for 24 hrs by HPLC analysis; type: functional, cell-based; in short: as §2
[15] = molecular target: T1, Far upstream element-binding protein 1 (Homo sapiens) (UniProt Q96AE4); assay: Binding affinity to recombinant GST tagged FUBP1 KH3-KH4 domain (unknown origin) assessed as decrease in FUBP1-FUSE DNA bound complex using 5'-IRDye700 tagged TGTATATTCCCTCGGG oligonucleotide as substrate at 30 to 60 uM measured for 30 mins by Gel shift assay relative to control; conditions: dose 30-60 µM, DDE = dose-dependent effect
T1 sequence (whole entry): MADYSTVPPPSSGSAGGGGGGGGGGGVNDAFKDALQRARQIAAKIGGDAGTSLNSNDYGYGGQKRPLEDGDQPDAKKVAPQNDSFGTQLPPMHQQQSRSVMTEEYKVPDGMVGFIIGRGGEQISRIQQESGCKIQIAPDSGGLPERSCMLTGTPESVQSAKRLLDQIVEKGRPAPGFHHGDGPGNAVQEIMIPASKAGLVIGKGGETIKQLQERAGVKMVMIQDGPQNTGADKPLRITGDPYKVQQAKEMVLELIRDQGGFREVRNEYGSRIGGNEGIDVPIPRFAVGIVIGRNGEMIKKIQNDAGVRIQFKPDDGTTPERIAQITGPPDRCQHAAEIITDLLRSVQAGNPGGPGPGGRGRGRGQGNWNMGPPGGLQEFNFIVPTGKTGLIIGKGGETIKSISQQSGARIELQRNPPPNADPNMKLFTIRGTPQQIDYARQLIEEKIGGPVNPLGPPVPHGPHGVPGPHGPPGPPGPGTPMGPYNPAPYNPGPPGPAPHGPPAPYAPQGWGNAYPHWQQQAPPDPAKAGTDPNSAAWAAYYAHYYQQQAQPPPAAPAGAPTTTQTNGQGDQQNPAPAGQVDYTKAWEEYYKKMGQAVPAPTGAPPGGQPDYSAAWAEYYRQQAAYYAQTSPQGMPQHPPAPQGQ

L3.6pl [16] = assay: Inhibition of FUBP1/DNA FUSE region interaction in human […] cells assessed as decrease in c-myc mRNA level at 20 to 60 uM incubated for 24 hrs by qRT-PCR analysis; type: cell-based; conditions: dose 20-60 µM
In short: (§3)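 L3.6pl cells treated 24 h with compound or matched DMSO; p21 and c-Myc mRNA by qRT-PCR, normalized to β-actin; log mean ± SD (n = 2).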

L3.6pl [17] = assay: Inhibition of FUBP1/DNA FUSE region interaction in human […] cells assessed as increase in p21 mRNA level at 20 to 60 uM incubated for 24 hrs by qRT-PCR analysis; type: cell-based; conditions: dose 20-60 µM; in short: as §3
L3.6pl [18] = assay: Inhibition of FUBP1/DNA FUSE region interaction in human […] cells assessed as reduction in c-Myc FUSE DNA pull down at 60 uM incubated for 24 hrs by qRT-PCR analysis; type: cell-based
In short: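 ChIP: L3.6pl cells ± compound (60 μM) 24 h; crosslinked FUBP1–DNA immunoprecipitated with FUBP1 antibody, crosslink reversed, FUSE sequence upstream of c-Myc promoter amplified by qPCR; mean fold change ± SEM (n = 2).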

L3.6pl [19] = assay: Decrease in intracellular polyamine level in human L3.6pl cells assessed as total polyamine level at 60 uM incubated for 24 hrs by HPLC analysis; type: functional, cell-based; in short: as §2

| SMILES | MTC (CHO-K1 [3]) | EC50 (CHO-K1 [4]) | inhibition (INH) [5] | inhibition (INH) (L3.6pl [6]) | IC50 at 72 h [7] | MTC (L3.6pl [8]) | EC50 [11] | further results |
| --- | --- | --- | --- | --- | --- | --- | --- | --- |
| CNCCCCNCCCCNCc1cc(CNCCCCNCCCCNC)cc(CNCCCCNCCCCNC)c1 |  |  |  |  |  |  |  | inhibition (L3.6pl [1]): Active; inhibition (L3.6pl [2]): Active |
| Cc1ccccc1CN1CCN(c2ccc(NC(=O)C(C)(C)C)cc2)CC1 | 2 µM | 2 µM | 15% | 15% | > 10 µM | 10 µM |  |  |
| COc1ccc(-c2cc(C(F)(F)F)n3nc(-c4cccs4)cc3n2)cc1OC |  |  |  |  |  |  |  | inhibition (L3.6pl [9]): Active; inhibition (L3.6pl [10]): Active |
| COc1ccccc1C(=O)Nc1ccc(N2CCC(Oc3ccccc3)CC2)cc1C(=O)O | > 40 µM | 19 µM | 45% | 35% | 38.6 µM | 10 µM | 32 µM |  |
| NCCCC(N)(C(=O)O)C(F)F (centres undefined) |  |  |  |  |  |  |  | Activity (L3.6pl [12]): Active; Activity (L3.6pl [13]): Active |
| O=C(Nc1ccc(N2CCN(c3ccccn3)CC2)cc1C(=O)O)c1ccco1 | > 40 µM | > 40 µM | 31% | 41% | > 50 µM | 12 µM | > 40 µM |  |
| COc1ccc(C(=O)Nc2ccc(N3CCN(c4cc(Cl)ccc4C)CC3)cc2C(=O)O)cc1 | 13 µM | 8 µM |  |  | 16.8 µM | 8 µM | > 40 µM | Activity (L3.6pl [14]): Active; Activity [15]: Dde; inhibition (L3.6pl [16]): Active; inhibition (L3.6pl [9]; DDE = dose-dependent effect): Dde; inhibition (L3.6pl [10]; DDE = dose-dependent effect): Dde; inhibition (L3.6pl [17]): Active; inhibition (L3.6pl [18]): Active; Activity (L3.6pl [12]): Active; Activity (L3.6pl [19]): Active; Activity (L3.6pl [13]): Active |
| COc1ccc(C(=O)Nc2ccc(N3CCN(c4ccccc4OC)CC3)cc2C(=O)O)cc1 | > 40 µM | 26 µM | 8% | 25% | 13.3 µM | 6 µM | 9 µM |  |
| COc1ccccc1C(=O)Nc1ccc(N2CCN(C(=O)c3ccccn3)CC2)cc1C(=O)O | > 40 µM | > 40 µM |  |  | > 10 µM | 10 µM | > 40 µM |  |
| COc1ccc(C(=O)Nc2ccc(N3CCN(c4ccccc4Cl)CC3)cc2C(=O)O)cc1 | 28 µM | 27 µM | 2% | 27% | 125 µM | 90 µM |  |  |
| COc1ccccc1C(=O)Nc1ccc(N2CCN(c3cc(Cl)ccc3C)CC2)cc1C(=O)O | 19 µM | 21 µM |  |  | 29.1 µM | 7 µM | 2 µM |  |
